Only some compounds are listed: those with a hit (about 2.5% of all), similar ones and a draw of the others.
T cell HTS: T cell immune modulators affecting CD8 T cell-vesicle binding; actives 0.068% (n = 330,000); response (vesicle binding), % at 7 µM; 2C CD8+ T cell-vesicle binding, flow cytometry; stronger effect = lower value;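 active means response, share of CD8 T cells binding vesicles, and their 90th percentile fluorescence all below set limits, cut at about 80% in these data, passing the limit was not always enough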;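 further: values below 100% mean blocked vesicle binding to the CD8+ T cells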
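System: murine 2C transgenic CD8+ T lymphocytes; also added: QL9-loaded Drosophila micro-vesicles; times: binding 1.5 h at 37 °C; measured by: flow cytometry, PE anti-B7-1 (FL2) versus Alexa647 anti-CD8 (FL8), PFA-fixed; control set: Peptide-free naked vesicles (low) and QL9 vesicles with 0.7% DMSO vehicle (high)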
MEKK2 mut-MEK5: signal of MEK5 binding to mutant human MEKK2 PB1 domain. actives 0.35% (n = 290,000). AID 1530. bead flow cytometry, Alexa488-MEK5 binding to MEKK2 mutant. percent response, % at 10 µM; in the data active means percent response above about 24%, passing the limit was not always enough
MEKK3 PB1 HTS: MEKK3-MEK5 PB1 interaction, increase or decrease | Q99759 | bead-based flow cytometry, Alexa488-MEK5 binding to MEKK3; actives lie on both sides; 0 = blocked by unlabeled MEK5, 100 = vehicle | binding response (% of control), % at 10 µM | actives 1.4% (n = 290,000);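 active means binding response more than 3 SD above or below the average of its plate-row segment, actives on both sides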;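 further: Alexa488 bead fluorescence after subtracting the streptavidin-only scavenger bead signal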
MEKK2wt PB1 HTS: raises or lowers MEK5 binding to wildtype human MEKK2 PB1 domain; Q9Y2U5; bead flow cytometry, Alexa488-MEK5 binding to MEKK2 WT; actives lie on both sides; binding response (% of control), % at 10 µM; actives 1.1% (n = 290,000); AID 1531; in the data active means binding response below about 67% or above about 130%
Rce1 inh: yeast Ras-converting enzyme inhibition | Q03530 | yeast membranes, quenched prenylated peptide cleavage fluorescence | calls only | actives 0.27% (n = 290,000) | AID 2563;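 active means fall in fluorescence gain of 50% or more versus controls, with final raw signal at or below 3038400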;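 further: plate controls were neutral control wells for no effect and wells lacking membranes for full effect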
Target sequence (Q03530 whole entry, looked up): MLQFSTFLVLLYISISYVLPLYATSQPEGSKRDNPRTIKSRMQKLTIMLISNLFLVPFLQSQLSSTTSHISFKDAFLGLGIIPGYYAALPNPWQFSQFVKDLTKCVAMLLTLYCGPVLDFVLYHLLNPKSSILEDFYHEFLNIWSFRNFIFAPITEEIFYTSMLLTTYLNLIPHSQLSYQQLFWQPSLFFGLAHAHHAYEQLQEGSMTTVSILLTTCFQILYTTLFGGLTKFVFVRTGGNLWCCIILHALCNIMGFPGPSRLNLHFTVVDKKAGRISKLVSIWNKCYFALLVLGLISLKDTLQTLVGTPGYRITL
UCH37 DUB inh: inhibitors of human deubiquitinating enzyme UCH37; Q9Y5K5; purified proteasome/UCH37, Ub-AMC cleavage fluorescence; inhibition, % (concentration not given with the values); actives 0.33% (n = 330,000); AID 588478;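 active means mean inhibition over replicate wells above about 20%, limit read from the data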;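 further: 0% = compound-free wells with enzyme and 100% = wells lacking proteasome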
Target sequence (Q9Y5K5 whole entry, looked up): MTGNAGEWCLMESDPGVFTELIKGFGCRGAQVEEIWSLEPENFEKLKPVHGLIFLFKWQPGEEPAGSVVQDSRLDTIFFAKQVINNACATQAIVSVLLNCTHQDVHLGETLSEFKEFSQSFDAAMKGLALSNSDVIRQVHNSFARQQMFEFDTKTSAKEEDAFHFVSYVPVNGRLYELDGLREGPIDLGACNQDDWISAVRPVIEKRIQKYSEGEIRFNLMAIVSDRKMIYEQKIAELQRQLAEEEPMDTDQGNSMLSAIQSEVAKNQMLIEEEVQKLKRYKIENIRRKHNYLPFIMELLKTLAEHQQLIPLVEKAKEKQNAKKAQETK
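system = Proteasome-associated human UCH37 deubiquitinase | amount = 0.15 nM proteasome as dispensed | medium = pH 7.4 Tris-HCl (50 mM) with ovalbumin, ATP-MgCl2, DTT | incubation = 30 min preincubation with enzyme, 25 min cleavage at room temperature | detection = AMC fluorescence 355/460 nm | read-out basis = percent inhibition | controls = no-proteasome and no-compound wells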
The depositor's hits bear a star; i = inactive; nt = no result given; + = active, no number; ! = a repeat was not active.

SMILES	T cell HTS	MEKK2 mut-MEK5	MEKK3 PB1 HTS	MEKK2wt PB1 HTS	Rce1 inh	UCH37 DUB inh
C=C1CCC[C@]2(C)C[C@H]3OC(=O)C(CNCCN(C)C)[C@H]3CC12 (stereo partly drawn)	127	16	104	125	i	6
Cc1cc(C(F)(F)F)c(C#N)c(SCC(=O)Nc2nc3ccccc3s2)n1	317	45	117	57*	i	-2
COc1ccc(NC(=O)Nc2cccc(OC)c2)cc1	265	4	103	102	i	2
CC(C)(C)C(=O)C[n+]1ccc(C(N)=O)cc1	234	-1	104	101	+	nt
Cc1ccc(C)c(OC(=O)c2cncc(Br)c2)c1	0.0*	0	96	100	i	nt
CCN(C(=O)CSc1nnc2ccccn12)c1c(N)n(Cc2ccccc2)c(=O)[nH]c1=O	0	1	121	107	i	2
CCc1nnc(NC(=O)c2sc3nc4c(cc3c2N)CCCCCC4)s1	178	2	120	113	i	-71
O=C(COc1ccc2c(c1)CCC2)N1CCN(c2cccc(C(F)(F)F)c2)CC1	289	-3	98	100	i	0
COc1cc(/C=N/NC(=O)C2COc3ccccc3O2)ccc1O (stereo not drawn)	72	-3	102	96	i	nt
CCOc1cccc(C=NNc2nc(N3CCCC3)nc(N3CCCC3)n2)c1O	nt	nt	nt	nt	nt	7
CCNC(=O)ON=C(C)c1sc(-c2ccccc2)nc1C	nt	nt	nt	nt	nt	6
Cn1nc(-c2ccc(Cl)cc2)c2cc(C(=O)N3CCOCC3)sc21	314	5	106	109	i	5
CC(C)NC(=S)NN=Cc1ccccc1[N+](=O)[O-]	nt	nt	nt	nt	nt	0
O=c1[nH]ncc(NN=Cc2ccccc2)c1Cl	nt	nt	nt	nt	nt	11
Cc1ccc2[nH]cc(CCNC(=O)/C=C/c3ccco3)c2c1	78*	0	105	104	i	3
CC(C)C(=O)Nc1c2c(nc3ccccc13)N(C)CC2	910	-5	105	108	+	-298
COc1ccc(C(CNC(=O)c2ccc(S(=O)(=O)Nc3ccc(F)cc3)cc2)N(C)C)cc1 (stereo not drawn)	445	31*	108	119	i	0
COc1ccc2oc(=O)c(-c3csc(Nc4cccc(O)c4)n3)cc2c1	0.0*	-4	92	92	i	-54
Cc1cccc(OCc2n(CC(=O)OC3CC(C)CCC3C(C)C)c3ccccc3[n+]2C)c1 (stereo not drawn)	526	30	103	183*	nt	7
N#Cc1ccc(C(=O)NNC(=O)c2cccc(S(=O)(=O)N3CCOCC3)c2)cc1	163	nt	nt	nt	nt	3
CCOC(=O)c1c(O)c2cc(Cl)ccc2n(CC)c1=O	58*	-1	97	101	i	nt
O=C(COc1ccccc1F)NCC(c1ccco1)N1CCCC1 (stereo not drawn)	50*	-4	106	104	i	2
O=C(NN=Cc1ccc([N+](=O)[O-])o1)c1ccc(O)cc1	nt	nt	nt	nt	nt	8
Cc1cc(C)n(Cc2ccc(NC(=O)c3ccc(COc4ccccc4Br)cc3)cc2)n1	99	nt	nt	nt	+	-1
O=C(CCc1ccccc1)N/N=C/c1cc(Br)ccc1O	0.0*	11	105	101	i	nt
SMILES	T cell HTS	MEKK2 mut-MEK5	MEKK3 PB1 HTS	MEKK2wt PB1 HTS	Rce1 inh	UCH37 DUB inh
O=S(=O)(c1ccc(N2CCC(c3ccc(Cl)cc3)=N2)cc1)N(CCO)CCO	562	-1	99	101	i	i
O=C(c1cnc2n(c1=O)CCS2)N1CCN(C(c2ccccc2)c2ccc(Cl)cc2)CC1 (stereo not drawn)	630	13	114	115	+	5
Fc1cccc(C=NNc2nncc3ccccc23)c1	nt	nt	nt	nt	nt	5
Cc1cccc(CSc2cn(CC(=O)N3CCOCC3)c3ccccc23)c1	222	34	113	113	i	1
CCOc1cc(C=NNC(=O)c2ccc(NC(=O)C(C)(C)C)cc2)ccc1OC(=O)c1cccc(C)c1	nt	nt	nt	nt	nt	5
CC1(C)CNc2cc([N+](=O)[O-])ccc2S1	144	-4	100	96	i	26*
O=C(Cn1cncn1)NN=Cc1c2ccccc2cc2ccccc12	nt	nt	nt	nt	nt	0
CC(C)C(=O)N1CCC2(CC1)Oc1ccc(F)cc1C(=O)C21CC(c2cccnc2)=NO1 (stereo not drawn)	nt	4	93	90	i	3
COc1ccc(C2CC(c3ccccc3)=NN2c2ccc(C=NNC(=O)c3ccncc3)cc2)cc1 (stereo not drawn)	nt	nt	nt	nt	nt	-2
Nc1nnnn1/N=C/c1ccccc1OCc1ccc(Cl)cc1	353	2	101	99	i	nt
COc1ccccc1-[n+]1c(C)cc(/C=C2\Sc3ccccc3N2C)cc1C	i	6	91	79	i	20*
S=C(NN=Cc1cccc2ccccc12)Nc1cccc(Cl)c1	nt	nt	nt	nt	nt	-1
C=CCNC(=S)N=c1ccccn1CCC	nt	nt	nt	nt	nt	6
CC(=NN=C(C)c1ccccc1O)c1ccccc1O	nt	nt	nt	nt	nt	7
CCCCCCCCn1ccc(=N)cc1	624	3	101	98	i	1
Cc1onc(-c2ccccc2)c1-c1ccc(S(N)(=O)=O)cc1	281	-6	88	53*!	i	0
Cc1ccc(NC(=O)CSc2nc(C)c(Cc3ccccc3)c(=O)[nH]2)cc1C	306	3	105	26*	i	3
CN(C)CCC=C1c2ccccc2CCc2ccccc21	232	-1	91	107	i	22*
Cc1ccc(C(=O)c2c3ccc(C(F)(F)F)cc3[n+]([O-])n2CCCC(N)=O)cc1	192	nt	nt	nt	+	1
Cc1ccc(NN=Cc2ccncc2)cc1	nt	nt	nt	nt	nt	7
O=C(CNC(=O)/C(=C\c1ccc(F)cc1)NC(=O)c1ccccc1)OCc1ccccc1	198	2	99	94	i	27*
COc1cc(NN=C(C)c2ccc(N)cc2)nc(-c2ccccc2)n1	nt	nt	nt	nt	nt	-11
CCOc1cc(/C=N/NC(=O)c2ccc(-c3csc(Nc4ccc(C)cc4)n3)cc2)ccc1OCC(=O)O	nt	-20	80	77	nt	nt
O=C(NN=Cc1sc(N2CCOCC2)nc1-c1ccccc1)c1ccc(O)cc1	nt	nt	nt	nt	nt	-27
COc1ccc(NC(=O)Nc2nnc(C(C)(C)C)s2)cc1	419	6	108	-4.0*	i	2

Bioassay records: PubChem, several laboratories
